The values below come from ChEMBL document CHEMBL1649152, “Pharmacokinetics of hydroxychloroquine and its clinical implications in chemoprophylaxis against malaria caused by Plasmodium vivax” (Antimicrob Agents Chemother, 2009).

The term Cmax denotes the highest concentration seen after dosing. As usually defined, the AUC is concentration integrated over time. A word on the CL/F: it is clearance divided by bioavailability, as obtained after extravascular dosing. As usually defined, the Tmax is the time from dosing to the highest level. The term AUC(0-t) denotes the area under the concentration-time curve up to a stated or last time point. In general, AUC(0-inf) refers to the area under the concentration-time curve extrapolated to infinity.

Data set [1] relates to Homo sapiens. Briefly: Ratio of AUC for desethylchloroquine level to AUC for compound in healthy human at 400 mg, po administered as single dose. It is filed as ADME, organism-based. To be noted: in vivo. An outline of the steps:
(§1)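 Six healthy volunteers in study Ia, fasted from 10 h before to 4 h after dosing, sampled serially up to 314 h. Plasma was stored at –70°C, ether-extracted from ammonia-alkalinised plasma with an internal standard, and assayed by C18 RP-HPLC with fluorescence (ex 320/em 370 nm). Calibration was 10–2,000 ng/ml for parent and 5–200 ng/ml for DCQ/BDCQ. Metabolite and parent AUCs came from noncompartmental linear-log trapezoidal analysis with λz extrapolation to infinity.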

Data set [2] is described as follows: Cmax in healthy human plasma at 400 mg, po administered as single dose. The format is ADME, organism-based. Also on record: dose 400 mg, route oral. An outline of the steps:
(§2)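 Six healthy subjects (study Ia), fasted from 10 h before to 4 h after the oral dose; serial plasma sampled up to 314 h. Plasma extracted with diethyl ether, then reversed-phase HPLC on a C18 column with fluorescence detection (ex 320/em 370 nm). Noncompartmental analysis: Cmax and Tmax observed; terminal t1/2 = ln2/λz; AUC by linear-log trapezoidal, AUCinf extrapolated.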

The subject of data set [3] is Homo sapiens. Briefly: Cmax in healthy human plasma assessed as desethylchloroquine level at 400 mg, po administered as single dose. The settings on record: in vivo. The format is ADME, organism-based. Further details: dose 400 mg, route oral. An outline of the steps: as §2
Data set [4] relates to Homo sapiens. Briefly: Terminal half life in healthy human assessed as bisdesethylchloroquine level at 400 mg, po administered as single dose. The format is ADME, organism-based. The settings on record: in vivo. An outline of the steps: as §2
In data set [5] the test system is Homo sapiens. Briefly: AUC (last) in healthy human assessed as bisdesethylchloroquine level at 400 mg, po administered as single dose. It is filed as ADME, organism-based, Plasma. The settings on record: in vivo. Further details: dose 400 mg, route oral, time 0 - last. An outline of the steps: as §2
Data set [6] has as its system Homo sapiens. Briefly: AUC (infinity) in healthy human assessed as bisdesethylchloroquine level at 400 mg, po administered as single dose. The format is ADME, organism-based, Plasma. To be noted: in vivo. Further details: dose 400 mg, time infinity, route oral. An outline of the steps:
as §2

Data set [7] can be described thus: Apparent oral clearance in healthy human at 400 mg, po administered as single dose. The format is ADME, organism-based. To be noted: in vivo.
For data set [8], the system named is Homo sapiens. Briefly: AUC (infinity) in healthy human assessed as desethylchloroquine level at 400 mg, po administered as single dose. Also on record: dose 400 mg, route oral, time infinity. It is filed as ADME, organism-based, Plasma. To be noted: in vivo. An outline of the steps:
as §2

For data set [9], the system named is Homo sapiens. Briefly: Ratio of AUC for bisdesethylchloroquine level to AUC for compound in healthy human at 400 mg, po administered as single dose. It is filed as ADME, organism-based. To be noted: in vivo. An outline of the steps:
as §1

Data set [10] deals with Homo sapiens. Briefly: Cmax in healthy human plasma assessed as bisdesethylchloroquine level at 400 mg, po administered as single dose. It is filed as ADME, organism-based. Further details: dose 400 mg, route oral. The settings on record: in vivo. An outline of the steps:
as §2

The nature of data set [11]: Terminal half life in healthy human at 400 mg, po administered as single dose. The settings on record: in vivo, read-out: beta t1/2 (converted). The format is ADME, organism-based. An outline of the steps: as §2
Data set [12] deals with Homo sapiens. Briefly: Tmax in healthy human assessed as bisdesethylchloroquine level at 400 mg, po administered as single dose. The format is ADME, organism-based. The settings on record: in vivo. An outline of the steps: as §2
Data set [13] in a line: Tmax in healthy human at 400 mg, po administered as single dose. It is filed as ADME, organism-based. The settings on record: in vivo. An outline of the steps: as §2
Data set [14] in a line: AUC (last) in healthy human at 400 mg, po administered as single dose. It is filed as ADME, organism-based. Also on record: dose 400 mg, time 0 - last, route oral. To be noted: plasma. An outline of the steps: as §2
Data set [15] has as its system Homo sapiens. Briefly: Terminal half life in healthy human assessed as desethylchloroquine level at 400 mg, po administered as single dose. It is filed as ADME, organism-based. To be noted: in vivo. An outline of the steps:
as §2

In data set [16] the test system is Homo sapiens. Briefly: AUC (last) in healthy human assessed as desethylchloroquine level at 400 mg, po administered as single dose. The format is ADME, organism-based, Plasma. Further details: dose 400 mg, time 0 - last, route oral. The settings on record: in vivo. An outline of the steps: as §2
The test system of another data set is Plasmodium vivax. Briefly: Antimalarial activity against Plasmodium vivax infected in patient assessed as prophylaxis at 400 mg, po once a week.
The nature of data set [17]: AUC (infinity) in healthy human at 400 mg, po administered as single dose. The settings on record: plasma. It is filed as ADME, organism-based. Also on record: dose 400 mg, time infinity, route oral. An outline of the steps: as §2
The subject of data set [18] is Homo sapiens. Briefly: Tmax in healthy human assessed as desethylchloroquine level at 400 mg, po administered as single dose. The format is ADME, organism-based. The settings on record: in vivo. An outline of the steps: as §2
Data set [19] can be described thus: Apparent peripheral distribution volume in healthy human at 400 mg, po administered as single dose. The settings on record: in vivo, read-out: Vz/F. The format is ADME, organism-based.

Molecules are shown by their SMILES. The source made the active and inactive calls. No cut-off for these calls is given here.

As to `CCN(CCO)CCCC(C)Nc1ccnc2cc(Cl)ccc12` (stereo not given) [HYDROXYCHLOROQUINE], the Ratio in the data set with Homo sapiens [1] is on record as 0.39; in the data set on Homo sapiens [9], 0.63. For the same compound, the peak concentration (Cmax) was 1220 nM in data set [2], 60 nM in the data set with Homo sapiens [3] and 360 nM in the data set with Homo sapiens [10]. The “beta t1/2” value in the data set on Homo sapiens [4] came out at 241 h; in the data set on Homo sapiens [15], 549.9 h. For the same compound, the AUC with Homo sapiens [5] amounted to 34 µM·h; with Homo sapiens [6], 53.6 µM·h; in the data set on Homo sapiens [8] it was 37.7 µM·h; in the data set on Homo sapiens [16] it was 12.2 µM·h. Besides, the apparent clearance CL/F in data set [7] is 200 mL/min. In data set [11], the half-life is 172 h. In addition, the Tmax in the data set on Homo sapiens [12] came out at 72.8 h; in [13] it was 2.4 h; in the data set on Homo sapiens [18] it was 6.1 h. Moreover, the exposure AUC(0-t) in data set [14] stood at 75.4 µM·h. Moreover, the result in the data set on Plasmodium vivax was inactive. The compound further returned a total exposure AUC(0-inf) in data set [17] of 102 µM·h. Moreover, in data set [19], the Vd/F amounted to 2850 L.
